The test system of assay [1] is Streptococcus pneumoniae. Briefly: Antimicrobial activity against drug-susceptible Streptococcus pneumoniae 2 after 20 hrs by agar dilution method. Type of assay: functional. The essentials:
(§1)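 Streptococci, H. influenzae and M. catarrhalis were precultured on blood agar plates. Suspensions of about 10⁶ CFU/ml were inoculated onto sensitivity disk agar supplemented with 5% horse blood and incubated at 37 °C for 20 h. MIC was read as the lowest drug concentration with no visible growth.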
On the technique in general: In agar dilution the substance is mixed into plates at graded concentrations.

Assay [2] concerns Streptococcus pneumoniae. The experiment in a line: Antimicrobial activity against Streptococcus pneumoniae 4 constitutively expressing ermB after 20 hrs by agar dilution method. Format: functional. The essentials:
as §1

Assay [3] relates to Streptococcus pyogenes. The experiment in a line: Antimicrobial activity against drug-susceptible Streptococcus pyogenes 1 after 20 hrs by agar dilution method. Type of assay: functional. The essentials: as §1
Assay [4] relates to Haemophilus influenzae. Briefly: Antimicrobial activity against drug-susceptible Haemophilus influenzae 4 after 20 hrs by agar dilution method. Type of assay: functional. The essentials: as §1
The subject of assay [5] is Moraxella catarrhalis. Briefly: Antimicrobial activity against drug-susceptible Moraxella catarrhalis 1 after 20 hrs by agar dilution method. Format: functional. In a few lines: as §1
Assay [6] has as its system Streptococcus pyogenes. Briefly: Antimicrobial activity against Streptococcus pyogenes 2 constitutively expressing ermB after 20 hrs by agar dilution method. Type of assay: functional. In a few lines: as §1
Assay [7] relates to Moraxella catarrhalis. The experiment in a line: Antimicrobial activity against drug-susceptible Moraxella catarrhalis 2 after 20 hrs by agar dilution method. Type of assay: functional. In a few lines: as §1
The subject of assay [8] is Staphylococcus aureus. Briefly: Antimicrobial activity against Staphylococcus aureus 6 expressing inducible ermC after 20 hrs by agar dilution method.
Assay [9] deals with Staphylococcus aureus. Briefly: Antimicrobial activity against Staphylococcus aureus 5 expressing inducible ermB after 20 hrs by agar dilution method. Type of assay: functional. The essentials: (§2)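 Agar dilution MIC. S. aureus seed culture was grown in sensitivity test broth. Cell suspension (about 10⁶ CFU/ml) was inoculated onto sensitivity disk agar with 5% horse blood and incubated at 37 °C for 20 h. MIC was the lowest drug concentration that prevented visible growth.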

The test system of assay [10] is Streptococcus pneumoniae. The experiment in a line: Antimicrobial activity against Streptococcus pneumoniae 6 constitutively expressing ermB after 20 hrs by agar dilution method. Type of assay: functional. The essentials: as §1
For assay [11], the system named is Streptococcus pneumoniae. Briefly: Antimicrobial activity against drug-susceptible Streptococcus pneumoniae DP1 Type1 after 20 hrs by agar dilution method. Format: functional. In a few lines: as §1
Assay [12] deals with Streptococcus pneumoniae. The experiment in a line: Antimicrobial activity against Streptococcus pneumoniae 5 constitutively expressing ermB/mefA after 20 hrs by agar dilution method. Format: functional. The essentials: as §1
Assay [13] deals with Haemophilus influenzae. Briefly: Antimicrobial activity against drug-susceptible Haemophilus influenzae 3 after 20 hrs by agar dilution method. Type of assay: functional. In a few lines:
as §1

The test system of assay [14] is Haemophilus influenzae. Briefly: Antimicrobial activity against drug-susceptible Haemophilus influenzae 1 after 20 hrs by agar dilution method. Format: functional. The essentials: as §1
Assay [15] deals with Streptococcus pneumoniae. The experiment in a line: Antimicrobial activity against Streptococcus pneumoniae 8 expressing inducible ermB after 20 hrs by agar dilution method. Format: functional. In a few lines: as §1
Assay [16] deals with Staphylococcus aureus. The experiment in a line: Antimicrobial activity against Staphylococcus aureus 4 constitutively expressing ermA after 20 hrs by agar dilution method. Type of assay: functional. In a few lines:
as §2

Assay [17] relates to Streptococcus pyogenes. Briefly: Antimicrobial activity against Streptococcus pyogenes 3 expressing mefA after 20 hrs by agar dilution method. Format: functional. In a few lines:
as §1

Assay [18] deals with Staphylococcus aureus. The experiment in a line: Antimicrobial activity against drug-susceptible Staphylococcus aureus 209P JC-1 after 20 hrs by agar dilution method. Type of assay: functional. In a few lines:
as §2

The test system of assay [19] is Streptococcus pneumoniae. Briefly: Antimicrobial activity against Streptococcus pneumoniae 7 expressing inducible ermB after 20 hrs by agar dilution method. Format: functional. The essentials:
as §1

In assay [20] the test system is Streptococcus pneumoniae. Briefly: Antimicrobial activity against Streptococcus pneumoniae 10 expressing mefA after 20 hrs by agar dilution method. Type of assay: functional. The essentials: as §1
The test system of assay [21] is Streptococcus pneumoniae. The experiment in a line: Antimicrobial activity against Streptococcus pneumoniae 9 expressing mefA after 20 hrs by agar dilution method. Type of assay: functional. In a few lines:
as §1

Assay [22] relates to Streptococcus pneumoniae. Briefly: Antimicrobial activity against drug-susceptible Streptococcus pneumoniae 3 after 20 hrs by agar dilution method. Type of assay: functional. The essentials: as §1
Assay [23] deals with Staphylococcus aureus. Briefly: Antimicrobial activity against drug-susceptible Staphylococcus aureus 3 after 20 hrs by agar dilution method. Type of assay: functional. In a few lines: as §2
Assay [24] has as its system Staphylococcus aureus. The experiment in a line: Antimicrobial activity against drug-susceptible Staphylococcus aureus 2 after 20 hrs by agar dilution method. Format: functional. In a few lines:
as §2

In assay [25] the test system is Haemophilus influenzae. The experiment in a line: Antimicrobial activity against drug-susceptible Haemophilus influenzae 2 after 20 hrs by agar dilution method. Type of assay: functional. The essentials:
as §1

Where [26] appears, read: Streptococcus pneumoniae, 20 h, read-out: MIC.
The mark [27] stands for this setting: Haemophilus influenzae, 20 h, read-out: MIC.
The mark [28] stands for this setting: Streptococcus pyogenes, 20 h, read-out: MIC.

≈ marks a conversion by molar mass, not a printed value. Bounds are passed on as bounds.

Take `CCOC(=O)[C@H]1[C@H](C)O[C@@H](O[C@H]2[C@H](N(C)C)[C@@H](O)[C@H](O[C@H]3[C@@H](CC=O)C[C@@H](C)[C@@H](O)CN(C)CC(/C=C\Cc4ccnc5ccccc45)CCOC(=O)C[C@@H](OC(=O)CC)[C@@H]3OC)O[C@@H]2C)C[C@@]1(C)O` (stereo in doubt; form 1): the MIC is 0.06 µg/mL (≈ 0.0608 µM) with Streptococcus pneumoniae [1]; greater than 128 µg/mL with Streptococcus pneumoniae [2] (setting [26]); 0.13 µg/mL (≈ 0.132 µM) against Streptococcus pyogenes [3]; 16 µg/mL (≈ 16.2 µM) against Haemophilus influenzae [4]; 2 µg/mL (≈ 2.03 µM) in the assay with Moraxella catarrhalis [5]; greater than 128 µg/mL in the assay with Streptococcus pyogenes [6]. Also, the MIC is 2 µg/mL (≈ 2.03 µM) against Moraxella catarrhalis [7]; 0.5 µg/mL (≈ 0.507 µM) in the assay on Staphylococcus aureus [8]; 0.25 µg/mL (≈ 0.253 µM) in the assay with Staphylococcus aureus [9]; greater than 128 µg/mL with Streptococcus pneumoniae [10] (setting [26]); 0.03 µg/mL (≈ 0.0304 µM) against Streptococcus pneumoniae [11]; greater than 128 µg/mL in the assay with Streptococcus pneumoniae [12] (setting [26]). Further, the MIC is 16 µg/mL (≈ 16.2 µM) with Haemophilus influenzae [13]; 64 µg/mL (≈ 64.9 µM) in the assay with Haemophilus influenzae [14] (setting [27]); 8 µg/mL (≈ 8.11 µM) against Streptococcus pneumoniae [15]; greater than 128 µg/mL in the assay with Staphylococcus aureus [16]; 0.5 µg/mL (≈ 0.507 µM) in the assay on Streptococcus pyogenes [17]; 0.25 µg/mL (≈ 0.253 µM) against Staphylococcus aureus [18]. Moreover, the MIC in the assay on Streptococcus pneumoniae [19] came to 8 µg/mL (≈ 8.11 µM); against Streptococcus pneumoniae [20], 0.06 µg/mL (≈ 0.0608 µM); with Streptococcus pneumoniae [21], 0.06 µg/mL (≈ 0.0608 µM); in the assay on Streptococcus pneumoniae [22] it was 0.06 µg/mL (≈ 0.0608 µM); against Staphylococcus aureus [23], 0.25 µg/mL (≈ 0.253 µM); in the assay on Staphylococcus aureus [24] it was 1 µg/mL (≈ 1.01 µM).

In the case of `CCOC(=O)[C@H]1[C@H](C)O[C@@H](O[C@H]2[C@H](N(C)C)[C@@H](O)[C@H](O[C@H]3[C@@H](CC=O)C[C@@H](C)[C@@H](O)CN(C)CC(/C=C/Cc4cnc5ccccc5c4)CCOC(=O)C[C@@H](OC(=O)CC)[C@@H]3OC)O[C@@H]2C)C[C@@]1(C)O` (stereo in doubt; form 2), the MIC with Streptococcus pneumoniae [1] was 0.06 µg/mL (≈ 0.0608 µM); in the assay with Streptococcus pneumoniae [2], greater than 128 µg/mL; against Streptococcus pyogenes [3], 0.13 µg/mL (≈ 0.132 µM); against Haemophilus influenzae [4] it was 16 µg/mL (≈ 16.2 µM); in the assay with Moraxella catarrhalis [5], 2 µg/mL (≈ 2.03 µM); in the assay with Moraxella catarrhalis [7] it was 2 µg/mL (≈ 2.03 µM). The MIC was 0.5 µg/mL (≈ 0.507 µM) against Staphylococcus aureus [8]; 4 µg/mL (≈ 4.06 µM) against Haemophilus influenzae [25]; 0.25 µg/mL (≈ 0.253 µM) in the assay with Staphylococcus aureus [9]; greater than 128 µg/mL against Streptococcus pneumoniae [10]; 0.015 µg/mL (≈ 0.0152 µM) with Streptococcus pneumoniae [11]; greater than 128 µg/mL with Streptococcus pneumoniae [12]. The MIC with Haemophilus influenzae [13] is 16 µg/mL (≈ 16.2 µM); against Haemophilus influenzae [14], 64 µg/mL (≈ 64.9 µM); with Streptococcus pneumoniae [15] it was 128 µg/mL (≈ 130 µM); in the assay with Streptococcus pyogenes [17], 0.5 µg/mL (≈ 0.507 µM); with Staphylococcus aureus [18], 0.25 µg/mL (≈ 0.253 µM); against Streptococcus pneumoniae [19], 128 µg/mL (≈ 130 µM). The MIC in the assay on Streptococcus pneumoniae [20] stood at 0.06 µg/mL (≈ 0.0608 µM); against Streptococcus pneumoniae [21], 0.06 µg/mL (≈ 0.0608 µM); against Streptococcus pneumoniae [22] it was 0.03 µg/mL (≈ 0.0304 µM); in the assay with Staphylococcus aureus [23], 0.25 µg/mL (≈ 0.253 µM); in the assay with Staphylococcus aureus [24], 0.5 µg/mL (≈ 0.507 µM).

On to `CCOC(=O)[C@H]1[C@H](C)O[C@@H](O[C@H]2[C@H](N(C)C)[C@@H](O)[C@H](O[C@H]3[C@@H](CC=O)C[C@@H](C)[C@@H](O)CN(C)CCC(/C=C/Cc4ccnc5ccccc45)NC(=O)C[C@@H](OC(=O)CC)[C@@H]3OC)O[C@@H]2C)C[C@@]1(C)O` (mixture of isomers), for which the MIC in the assay with Streptococcus pneumoniae [1] (setting [26]) was 0.13 µg/mL; in the assay with Streptococcus pneumoniae [2] (setting [26]), greater than 128 µg/mL; in the assay with Streptococcus pyogenes [3] (setting [28]) it was 0.25 µg/mL; in the assay with Haemophilus influenzae [4] (setting [27]) it was 8 µg/mL; against Moraxella catarrhalis [5], 1 µg/mL; against Streptococcus pyogenes [6], greater than 128 µg/mL. Besides, the MIC in the assay on Moraxella catarrhalis [7] (Moraxella catarrhalis, 20 h, read-out: MIC) was 2 µg/mL; against Staphylococcus aureus [8], 0.5 µg/mL; in the assay with Haemophilus influenzae [25] (setting [27]), 1 µg/mL; against Staphylococcus aureus [9], 0.5 µg/mL; with Streptococcus pneumoniae [10] (setting [26]) it was greater than 128 µg/mL; against Streptococcus pneumoniae [11], 0.03 µg/mL. Further, the MIC in the assay on Streptococcus pneumoniae [12] (setting [26]) is greater than 128 µg/mL; with Haemophilus influenzae [13] (setting [27]), 8 µg/mL; in the assay on Haemophilus influenzae [14] (setting [27]) it was 32 µg/mL; against Streptococcus pneumoniae [15] it was 8 µg/mL; with Staphylococcus aureus [16], greater than 128 µg/mL; in the assay with Streptococcus pyogenes [17] (setting [28]) it was 1 µg/mL. Further, the MIC against Staphylococcus aureus [18] came to 0.5 µg/mL; in the assay on Streptococcus pneumoniae [19], 8 µg/mL; in the assay with Streptococcus pneumoniae [20] (setting [26]), 0.13 µg/mL; in the assay on Streptococcus pneumoniae [21] (setting [26]), 0.13 µg/mL; against Streptococcus pneumoniae [22], 0.06 µg/mL; in the assay on Staphylococcus aureus [23] (Staphylococcus aureus, 20 h, read-out: MIC), 0.5 µg/mL. Further, the MIC against Staphylococcus aureus [24] is 1 µg/mL.
